pEC50, pIC50: −log10 of the molar value.
Tests used:
[1] = molecular target: Replicase polyprotein 1ab (Feline coronavirus (strain FIPV WSU-79/1146) (FCoV), UniProt Q98VG9); assay: Inhibition of Feline infectious peritonitis virus 3CL protease using Dabcyl-KTSAVLQ/SGFRKME-Edans as substrate incubated for 30 mins followed by substrate addition measured after 1 hr by FRET assay
How it was run: (§1)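 Purified recombinant 3CLpro of FIPV, MERS-CoV or SARS-CoV was preincubated 30 min at 37 °C with serial compound dilutions or DMSO. Buffer: 20 mM HEPES pH 8, 200 mM NaCl, 0.4 mM EDTA, 60% glycerol, 6 mM DTT. Substrate was then added and fluorescence read 1 h later (ex 360/em 460 nm), minus no-protease background. IC50 came from variable-slope fits, at least two determinations.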

[2] = molecular target: Replicase polyprotein 1ab (Middle East respiratory syndrome-related coronavirus (isolate UnitedKingdom/H123990006/2012) (Betacoronavirus England 1) (Humancoronavirus EMC), UniProt K9N7C7); assay: Inhibition of Middle East respiratory syndrome-related coronavirus 3CL protease using Dabcyl-KTSAVLQ/SGFRKME-Edans as substrate incubated for 30 mins followed by substrate addition measured after 1 hr by FRET assay; how it was run: as §1
[3] = molecular target: Replicase polyprotein 1ab (Severe acute respiratory syndrome-related coronavirus, UniProt P0C6X7); assay: Inhibition of SARS coronavirus 3CL protease using Dabcyl-KTSAVLQ/SGFRKME-Edans as substrate incubated for 30 mins followed by substrate addition measured after 1 hr by FRET assay; how it was run: as §1
[4] = Cytotoxicity against cat CRFK cells assessed as reduction in cell viability after 72 hrs by CytoTox 96 nonradioactive cytotoxicity assay; type: cell-based, Felis catus
How it was run: (§2)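 Confluent Vero81, CRFK or CCL9.1 cells were exposed to compound at 1–100 μM for 72 h. Cytotoxicity was read with the CytoTox 96 nonradioactive kit. CC50 was taken as the dose giving 50% cell death, averaged over at least two determinations.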

[5] = tested on: Feline infectious peritonitis virus; assay: Antiviral activity against Feline infectious peritonitis virus infected in […] cells assessed as reduction in viral titer after 48 hrs; type: functional, organism-based; conditions: Alphacoronavirus 1, 48 h
[6] = Cytotoxicity against mouse CCL-9.1 assessed as reduction in cell viability after 72 hrs by CytoTox 96 nonradioactive cytotoxicity assay; conditions: CCL-9.1 cells; how it was run: as §2
[7] = tested on: Middle East respiratory syndrome-related coronavirus; assay: Antiviral activity against Middle East respiratory syndrome-related coronavirus infected in African green monkey Vero81 cells assessed as reduction in viral titer after 48 hrs; type: functional, organism-based
[8] = Cytotoxicity against African green monkey Vero81 cells assessed as reduction in cell viability after 72 hrs by CytoTox 96 nonradioactive cytotoxicity assay; type: cell-based; conditions: chlorocebus sabaeus; how it was run: as §2
[9] = Selectivity index, ratio of CC50 for African green monkey Vero81 cells to IC50 for Middle East respiratory syndrome-related coronavirus; type: toxicity; conditions: read-out: Ratio CC50/IC50

Replicase polyprotein 1ab (Middle East respiratory syndrome-related coronavirus (isolate UnitedKingdom/H123990006/2012) (Betacoronavirus England 1) (Humancoronavirus EMC), UniProt K9N7C7), sequence (K9N7C7 3248-3553 limits assumed): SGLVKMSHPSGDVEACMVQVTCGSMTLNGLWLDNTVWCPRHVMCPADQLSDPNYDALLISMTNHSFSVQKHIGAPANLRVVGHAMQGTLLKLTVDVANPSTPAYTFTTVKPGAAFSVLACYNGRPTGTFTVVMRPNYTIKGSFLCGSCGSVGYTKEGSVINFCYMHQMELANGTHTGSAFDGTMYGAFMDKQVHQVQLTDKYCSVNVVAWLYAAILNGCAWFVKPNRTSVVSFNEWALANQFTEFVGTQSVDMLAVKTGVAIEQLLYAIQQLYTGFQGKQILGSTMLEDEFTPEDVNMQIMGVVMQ
Replicase polyprotein 1ab (Feline coronavirus (strain FIPV WSU-79/1146) (FCoV), UniProt Q98VG9), sequence (Q98VG9 2904-3205 limits assumed): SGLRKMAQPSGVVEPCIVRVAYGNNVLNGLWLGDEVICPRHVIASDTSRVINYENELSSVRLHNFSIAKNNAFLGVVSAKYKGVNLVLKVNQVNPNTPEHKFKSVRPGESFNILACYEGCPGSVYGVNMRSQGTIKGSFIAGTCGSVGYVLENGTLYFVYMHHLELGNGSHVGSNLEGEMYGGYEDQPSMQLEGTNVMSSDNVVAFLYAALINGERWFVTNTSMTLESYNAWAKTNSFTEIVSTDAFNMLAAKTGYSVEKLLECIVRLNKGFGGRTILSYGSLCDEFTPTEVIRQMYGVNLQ

SMILES	pIC50 [1]	pIC50 [2]	pIC50 [3]	CC50 at 72 h [4]	pEC50 [5]	CC50 at 72 h [6]	pEC50 [7]	CC50 at 72 h [8]	selectivity ratio [9]
CCOC(=O)N1CCC(OC(=O)N[C@@H](CC(C)C)C(=O)N[C@H](C=O)C[C@@H]2CCNC2=O)CC1	5.89	6.22	5.49	–	–	–	–	–	–
CCOC(=O)N1CCC(OC(=O)N[C@@H](CC(C)C)C(=O)N[C@@H](C[C@@H]2CCNC2=O)C(O)S(=O)(=O)O)CC1 (some centres not stated)	5.96	6.30	5.06	–	–	–	–	–	–
CCC1(OC(=O)N[C@@H](CC(C)C)C(=O)N[C@H](C=O)C[C@@H]2CCNC2=O)CCN(C(=O)OC(C)(C)C)CC1	5.26	5.21	5.26	–	–	–	–	–	–
CC(C)C[C@H](NC(=O)OC1(Cc2ccccc2)CCN(C(=O)OC(C)(C)C)CC1)C(=O)N[C@H](C=O)C[C@@H]1CCNC1=O	5.80	6.10	5.28	–	–	–	–	–	–
CCC1(OC(=O)N[C@@H](CC(C)C)C(=O)N[C@@H](C[C@@H]2CCNC2=O)C(O)S(=O)(=O)O)CCN(C(=O)OC(C)(C)C)CC1 (some centres not stated)	5.17	5.12	5.39	–	–	–	–	–	–
CC(C)C[C@H](NC(=O)OC1CCN(C(=O)OC(C)(C)C)CC1)C(=O)N[C@H](C=O)C[C@@H]1CCNC1=O	6.10	6.22	5.68	–	–	–	–	–	–
CC(C)C[C@H](NC(=O)OC1(Cc2ccccc2)CCN(S(C)(=O)=O)CC1)C(=O)N[C@@H](C[C@@H]1CCNC1=O)C(O)S(=O)(=O)O (some centres not stated)	5.96	6.05	5.37	–	–	–	–	–	–
CC(C)C[C@H](NC(=O)OC1(Cc2ccccc2)CCN(S(C)(=O)=O)CC1)C(=O)N[C@H](C=O)C[C@@H]1CCNC1=O	6.10	6.15	5.41	–	–	–	–	–	–
CC(C)C[C@H](NC(=O)OC1(Cc2ccccc2)CCN(C(=O)OC(C)(C)C)CC1)C(=O)N[C@@H](C[C@@H]1CCNC1=O)C(O)S(=O)(=O)O (some centres not stated)	5.68	6.15	5.20	> 100000 nM	7.00	> 100000 nM	6.10	> 100000 nM	–
CC(C)C[C@H](NC(=O)OC1CCN(S(C)(=O)=O)CC1)C(=O)N[C@@H](C[C@@H]1CCNC1=O)C(O)S(=O)(=O)O (some centres not stated)	5.64	6.22	4.38	–	–	–	–	–	–
CC(C)C[C@H](NC(=O)OC1CCN(C(=O)OC(C)(C)C)CC1)C(=O)N[C@@H](C[C@@H]1CCNC1=O)C(O)S(=O)(=O)O (some centres not stated)	5.62	6.40	5.29	> 100000 nM	5.82	> 100000 nM	6.30	> 100000 nM	> 250
CC(C)C[C@H](NC(=O)OC1CCN(S(C)(=O)=O)CC1)C(=O)N[C@H](C=O)C[C@@H]1CCNC1=O	5.46	6.15	4.54	–	–	–	–	–	–

— ChEMBL document CHEMBL4196085, “Structure-guided design of potent and permeable inhibitors of MERS coronavirus 3CL protease that utilize a piperidine moiety as a novel design element” (Eur J Med Chem, 2018)
